According to ChEMBL document CHEMBL5058577, “EUbOPEN Chemogenomics Library 2 (Multiplex)” (2022):

System: HEK-293T
Experiment: Multiplex assay against HEK293T
Format: toxicity, cell-based
Conditions: human
Procedure, shortened: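 Live cells were stained at seeding with Hoechst33342, BioTracker Green Microtubule Cytoskeleton Dye, MitoTracker Red and Annexin V Alexa Fluor 680, then imaged on a CQ1 microscope at 37°C and 5% CO2 after compound addition. CellPathfinder machine-learning gating split cells into Hoechst high-intensity objects or normal cells. Normal cells were split into healthy, pyknosed or fragmented nuclei, and pyknosed cells into mitotic or apoptotic. Tubulin, mitochondrial-mass and membrane-permeability phenotypes are per cents of healthy-nucleus cells.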

[1] = 12 h, 1 µM, compound concentration 1 uM, replicate 1
[2] = 12 h, 1 µM, compound concentration 1 uM, replicate 2
[3] = 12 h, 10 µM, compound concentration 10 uM, replicate 1
[4] = 12 h, 10 µM, compound concentration 10 uM, replicate 2
[5] = 24 h, 1 µM, compound concentration 1 uM, replicate 1
[6] = 24 h, 1 µM, compound concentration 1 uM, replicate 2
[7] = 24 h, 10 µM, compound concentration 10 uM, replicate 1
[8] = 24 h, 10 µM, compound concentration 10 uM, replicate 2
[9] = 48 h, 1 µM, compound concentration 1 uM, replicate 1
[10] = 48 h, 1 µM, compound concentration 1 uM, replicate 2
[11] = 48 h, 10 µM, compound concentration 10 uM, replicate 1
[12] = 48 h, 10 µM, compound concentration 10 uM, replicate 2

Structure (SMILES): CCCCC(=O)N(Cc1ccc(-c2ccccc2-c2nnn[nH]2)cc1)[C@H](C(=O)O)C(C)C
- Population Apoptotic (%) [1]: 44%
- Population Fragmented Nuclei (%) [1]: 7%
- Population Healthy Nuclei (%) [1]: 80%
- Population Hoechst High Intensity Objects (%) [1]: 9%
- Population Membrane Permeable-Phenotype (%) [1]: 0%
- Population Mitochondria Different-Phenotype (%) [1]: 36%
- Population Mitotic Cells (%) [1]: 55%
- Population Normal (%) [1]: 90%
- Population Pyknosed Nuclei (%) [1]: 12%
- Population Tubulin-Different-Phenotype (%) [1]: 16%
- Total Cell Count [1]: 469
- Population Apoptotic (%) [2]: 40%
- Population Fragmented Nuclei (%) [2]: 6%
- Population Healthy Nuclei (%) [2]: 74%
- Population Hoechst High Intensity Objects (%) [2]: 11%
- Population Mitochondria Different-Phenotype (%) [2]: 49%
- Population Mitotic Cells (%) [2]: 59%
- Population Normal (%) [2]: 88%
- Population Pyknosed Nuclei (%) [2]: 18%
- Population Tubulin-Different-Phenotype (%) [2]: 21%
- Total Cell Count [2]: 290
- Population Apoptotic (%) [3]: 21%
- Population Fragmented Nuclei (%) [3]: 7%
- Population Healthy Nuclei (%) [3]: 83%
- Population Hoechst High Intensity Objects (%) [3]: 5%
- Population Membrane Permeable-Phenotype (%) [3]: 0%
- Population Mitochondria Different-Phenotype (%) [3]: 30%
- Population Mitotic Cells (%) [3]: 78%
- Population Normal (%) [3]: 94%
- Population Pyknosed Nuclei (%) [3]: 8%
- Population Tubulin-Different-Phenotype (%) [3]: 19%
- Total Cell Count [3]: 507
- Population Apoptotic (%) [4]: 51%
- Population Fragmented Nuclei (%) [4]: 5%
- Population Healthy Nuclei (%) [4]: 81%
- Population Hoechst High Intensity Objects (%) [4]: 10%
- Population Mitochondria Different-Phenotype (%) [4]: 63%
- Population Mitotic Cells (%) [4]: 48%
- Population Normal (%) [4]: 89%
- Population Pyknosed Nuclei (%) [4]: 13%
- Total Cell Count [4]: 310
- Population Apoptotic (%) [5]: 30%
- Population Fragmented Nuclei (%) [5]: 11%
- Population Healthy Nuclei (%) [5]: 78%
- Population Hoechst High Intensity Objects (%) [5]: 5%
- Population Membrane Permeable-Phenotype (%) [5]: 0%
- Population Mitochondria Different-Phenotype (%) [5]: 21%
- Population Mitotic Cells (%) [5]: 70%
- Population Normal (%) [5]: 94%
- Population Pyknosed Nuclei (%) [5]: 10%
- Population Tubulin-Different-Phenotype (%) [5]: 12%
- Total Cell Count [5]: 630
- Population Apoptotic (%) [6]: 32%
- Population Fragmented Nuclei (%) [6]: 9%
- Population Healthy Nuclei (%) [6]: 82%
- Population Hoechst High Intensity Objects (%) [6]: 6%
- Population Mitochondria Different-Phenotype (%) [6]: 26%
- Population Mitotic Cells (%) [6]: 67%
- Population Normal (%) [6]: 93%
- Population Pyknosed Nuclei (%) [6]: 8%
- Total Cell Count [6]: 429
- Population Apoptotic (%) [7]: 20%
- Population Fragmented Nuclei (%) [7]: 9%
- Population Healthy Nuclei (%) [7]: 82%
- Population Hoechst High Intensity Objects (%) [7]: 5%
- Population Membrane Permeable-Phenotype (%) [7]: 0%
- Population Mitochondria Different-Phenotype (%) [7]: 19%
- Population Mitotic Cells (%) [7]: 79%
- Population Normal (%) [7]: 94%
- Population Pyknosed Nuclei (%) [7]: 7%
- Population Tubulin-Different-Phenotype (%) [7]: 11%
- Total Cell Count [7]: 663
- Population Apoptotic (%) [8]: 35%
- Population Hoechst High Intensity Objects (%) [8]: 7%
- Population Mitochondria Different-Phenotype (%) [8]: 30%
- Population Mitotic Cells (%) [8]: 64%
- Population Normal (%) [8]: 92%
- Population Tubulin-Different-Phenotype (%) [8]: 13%
- Total Cell Count [8]: 420
- Population Apoptotic (%) [9]: 18%
- Population Fragmented Nuclei (%) [9]: 13%
- Population Healthy Nuclei (%) [9]: 80%
- Population Hoechst High Intensity Objects (%) [9]: 2%
- Population Membrane Permeable-Phenotype (%) [9]: 1%
- Population Mitochondria Different-Phenotype (%) [9]: 12%
- Population Mitotic Cells (%) [9]: 81%
- Population Normal (%) [9]: 97%
- Population Pyknosed Nuclei (%) [9]: 5%
- Population Tubulin-Different-Phenotype (%) [9]: 7%
- Total Cell Count [9]: 1024
- Population Apoptotic (%) [10]: 19%
- Population Fragmented Nuclei (%) [10]: 14%
- Population Healthy Nuclei (%) [10]: 79%
- Population Hoechst High Intensity Objects (%) [10]: 3%
- Population Membrane Permeable-Phenotype (%) [10]: 0%
- Population Mitochondria Different-Phenotype (%) [10]: 16%
- Population Mitotic Cells (%) [10]: 80%
- Population Normal (%) [10]: 96%
- Population Pyknosed Nuclei (%) [10]: 6%
- Population Tubulin-Different-Phenotype (%) [10]: 9%
- Total Cell Count [10]: 653
- Population Apoptotic (%) [11]: 14%
- Population Fragmented Nuclei (%) [11]: 14%
- Population Healthy Nuclei (%) [11]: 81%
- Population Hoechst High Intensity Objects (%) [11]: 1%
- Population Membrane Permeable-Phenotype (%) [11]: 2%
- Population Mitochondria Different-Phenotype (%) [11]: 8%
- Population Mitotic Cells (%) [11]: 85%
- Population Normal (%) [11]: 98%
- Population Pyknosed Nuclei (%) [11]: 3%
- Population Tubulin-Different-Phenotype (%) [11]: 8%
- Total Cell Count [11]: 1205
- Population Apoptotic (%) [12]: 15%
- Population Healthy Nuclei (%) [12]: 78%
- Population Hoechst High Intensity Objects (%) [12]: 2%
- Population Membrane Permeable-Phenotype (%) [12]: 0%
- Population Mitochondria Different-Phenotype (%) [12]: 17%
- Population Mitotic Cells (%) [12]: 84%
- Population Normal (%) [12]: 97%
- Population Pyknosed Nuclei (%) [12]: 7%
- Total Cell Count [12]: 623
